According to ChEMBL document CHEMBL1132405, “Synthesis and SAR of 1-alkyl-2-phenylethylamine derivatives designed from N,N-dipropyl-4-methoxy-3-(2-phenylethoxy)phenylethylamine to discover sigma(1) ligands” (J Med Chem, 1999):

Key:
D(2) dopamine receptor = D(2) dopamine receptor (Rattus norvegicus, UniProt P61169); assay: In vitro binding affinity at Dopamine receptor D2 of rat striatal membranes by [3H]-raclopride displacement.
[1] = (§1) In vitro binding affinity at Sigma opioid receptor type 1 on guinea pig brain membranes by [3H]pentazocine displacement.; parameters: species or system Membrane
[2] = as §1; parameters: species or system Membrane; remark: listed apart in the source
Summary of the method: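 IC50 from displacement curves at 10 concentrations of each compound, each run in duplicate. Values are means of 1–3 separate experiments, with variation between experiments below 15%.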

Sequence of D(2) dopamine receptor (P61169 whole entry): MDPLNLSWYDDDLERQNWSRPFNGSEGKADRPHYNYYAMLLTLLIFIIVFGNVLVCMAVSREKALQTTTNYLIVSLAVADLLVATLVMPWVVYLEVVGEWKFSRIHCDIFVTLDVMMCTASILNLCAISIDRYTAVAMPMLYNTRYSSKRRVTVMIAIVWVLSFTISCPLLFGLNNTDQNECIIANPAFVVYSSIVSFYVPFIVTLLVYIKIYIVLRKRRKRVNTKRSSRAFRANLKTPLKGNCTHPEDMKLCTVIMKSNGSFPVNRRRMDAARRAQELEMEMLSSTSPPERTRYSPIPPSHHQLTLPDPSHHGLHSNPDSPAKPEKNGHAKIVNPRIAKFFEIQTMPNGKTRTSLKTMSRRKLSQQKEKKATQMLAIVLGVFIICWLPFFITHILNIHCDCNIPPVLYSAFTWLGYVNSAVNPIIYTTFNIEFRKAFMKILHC

Row | Compound | IC50 (D(2) dopamine receptor) | IC50 [1] | IC50 [2]
1 | CCCN(CCC)C(CC)Cc1ccc(OC)c(OCCc2ccccc2)c1 (stereo unspecified) | > 1000 nM | – | –
2 | CCCNCCc1ccc(OC)c(OCCc2ccccc2)c1 | > 1000 nM | – | –
3 | CCCNC(CCC(C)C)Cc1ccc(OC)c(OCCc2ccccc2)c1 (stereo in doubt; 6i) | > 1000 nM | 1.6 nM | –
4 | CCCC(Cc1ccc(OC)c(OCCc2ccccc2)c1)N(CCC)CCC (stereo unspecified) | > 1000 nM | 8.2 nM | –
5 | CCCCCCC(Cc1ccc(OC)c(OCCc2ccccc2)c1)NCCC (stereo unspecified) | > 1000 nM | 8.1 nM | –
6 | CCCCC(Cc1ccc(OC)c(OCCc2ccccc2)c1)NCCC (stereo unspecified) [listing 1 of 2 here] | – | 34 nM | –
7 | CCCCCC(Cc1ccc(OC)c(OCCc2ccccc2)c1)NCCC (stereo unspecified) | > 1000 nM | 2.2 nM | –
8 | CCCCC(Cc1ccc(OC)c(OCCc2ccccc2)c1)NCCC (stereo unspecified) [listing 2 of 2 here] | > 1000 nM | 1.9 nM | –
9 | CCCN(CCC)CCc1ccc(OC)c(OCCc2ccccc2)c1 | > 1000 nM | – | 1.5 nM
10 | CCCNC(CCC)Cc1ccc(OC)c(OCCc2ccccc2)c1 (stereo unspecified) | > 1000 nM | 4.1 nM | –
11 | COc1ccc(CCN2CCCC2)cc1OCCc1ccccc1 | > 1000 nM | – | –
12 | CCCCC(Cc1ccc(OC)c(OCCc2ccccc2)c1)NCCC (single isomer, unassigned; (-)) | > 1000 nM | 0.7 nM | –
13 | CCCNC(CCC(C)C)Cc1ccc(OC)c(OCCc2ccccc2)c1 (stereo in doubt; 6i(+)) | – | 22 nM | –
14 | CCCNC(CC)Cc1ccc(OC)c(OCCc2ccccc2)c1 (stereo unspecified) | > 1000 nM | 1.8 nM | –
15 | COc1ccc(CCN)cc1OCCc1ccccc1 | > 1000 nM | – | –
16 | CCCNC(CCC(C)C)Cc1ccc(OC)c(OCCc2ccccc2)c1 (single isomer, unassigned; (-)) | > 1000 nM | 0.5 nM | –
